Test results taken from ChEMBL document CHEMBL2176996, “Synthesis and structure-affinity relationships of selective high-affinity 5-HT(4) receptor antagonists: application to the design of new potential single photon emission computed tomography tracers” (J Med Chem, 2012).
Activity calls are given as the source filed them. The calls are words filed in the database; no cut-off is given here.

How the values were obtained:
[1] = biological target: 5-hydroxytryptamine receptor 4 (Cavia porcellus, UniProt O70528); assay: Displacement of [3H]GR113808 from 5HT4R in guinea pig striatal membranes; type: cell membranes, Striatum, Membrane
[2] = biological target: 5-hydroxytryptamine receptor 2A (Homo sapiens, UniProt P28223); assay: Binding affinity to human 5HT2A by Cerep protocol based assay
[3] = biological target: T1, 5-hydroxytryptamine receptor 1A (Homo sapiens, UniProt P08908); assay: Binding affinity to human 5HT1A by Cerep protocol based assay
T1 sequence (P08908 whole entry): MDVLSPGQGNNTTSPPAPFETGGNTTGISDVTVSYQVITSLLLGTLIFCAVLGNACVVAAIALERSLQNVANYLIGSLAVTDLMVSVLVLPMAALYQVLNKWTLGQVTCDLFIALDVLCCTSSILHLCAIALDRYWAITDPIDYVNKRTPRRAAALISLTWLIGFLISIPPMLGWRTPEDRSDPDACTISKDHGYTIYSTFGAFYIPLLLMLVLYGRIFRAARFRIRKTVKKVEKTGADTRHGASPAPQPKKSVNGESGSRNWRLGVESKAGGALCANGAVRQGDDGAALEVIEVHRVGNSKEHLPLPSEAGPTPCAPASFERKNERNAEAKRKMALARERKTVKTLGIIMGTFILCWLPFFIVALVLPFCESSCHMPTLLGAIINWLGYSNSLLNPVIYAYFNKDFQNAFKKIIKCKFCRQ

[4] = biological target: 5-hydroxytryptamine receptor 4 (Cavia porcellus) (UniProt O70528); assay: Displacement of [3H]GR113808 from 5HT4R in guinea pig striatal membranes at 1 uM; type: cell membranes; details: Striatum, Membrane
Outline: (§1)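 Native 5-HT4R in male guinea pig striatal membranes (HEPES 50 mM pH 7.4); 600 µg membrane incubated in duplicate with [3H]GR 113808 at 0.1 nM final, 37 °C, 30 min; filtration on PEI-soaked GF/B filters, cold buffer washes.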

[5] = biological target: 5-hydroxytryptamine receptor 4 (Cavia porcellus) (UniProt O70528); assay: Displacement of [3H]GR113808 from 5HT4R in guinea pig striatal membranes at 10 nM; type: cell membranes; details: Striatum, Membrane; outline: as §1
[6] = biological target: T2, 5-hydroxytryptamine receptor 4 (Homo sapiens, UniProt Q13639)
[7] = biological target: T3, 5-hydroxytryptamine receptor 3A (Homo sapiens, UniProt P46098); assay: Binding affinity to human 5HT3 by Cerep protocol based assay
T3 sequence (P46098 whole entry): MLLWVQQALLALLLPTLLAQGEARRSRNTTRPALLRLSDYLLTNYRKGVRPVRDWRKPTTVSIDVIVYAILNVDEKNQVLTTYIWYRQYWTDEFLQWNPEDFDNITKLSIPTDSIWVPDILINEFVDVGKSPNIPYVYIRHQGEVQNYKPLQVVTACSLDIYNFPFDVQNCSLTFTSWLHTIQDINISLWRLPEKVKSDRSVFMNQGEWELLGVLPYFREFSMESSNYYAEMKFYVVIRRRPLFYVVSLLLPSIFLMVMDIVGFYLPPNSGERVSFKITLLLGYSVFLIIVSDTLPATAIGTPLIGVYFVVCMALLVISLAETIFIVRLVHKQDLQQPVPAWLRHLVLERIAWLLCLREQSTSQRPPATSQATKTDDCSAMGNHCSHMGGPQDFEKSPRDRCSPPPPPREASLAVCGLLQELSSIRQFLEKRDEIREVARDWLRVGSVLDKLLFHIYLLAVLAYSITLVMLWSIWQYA

[8] = biological target: 5-hydroxytryptamine receptor 2B (Homo sapiens, UniProt P41595); assay: Binding affinity to human 5HT2B by Cerep protocol based assay
[9] = biological target: 5-hydroxytryptamine receptor 5A (Homo sapiens, UniProt P47898); assay: Binding affinity to human 5HT5A by Cerep protocol based assay
[10] = biological target: T4, 5-hydroxytryptamine receptor 2C (Homo sapiens, UniProt P28335); assay: Binding affinity to human 5HT2C by Cerep protocol based assay
T4 sequence (P28335 whole entry): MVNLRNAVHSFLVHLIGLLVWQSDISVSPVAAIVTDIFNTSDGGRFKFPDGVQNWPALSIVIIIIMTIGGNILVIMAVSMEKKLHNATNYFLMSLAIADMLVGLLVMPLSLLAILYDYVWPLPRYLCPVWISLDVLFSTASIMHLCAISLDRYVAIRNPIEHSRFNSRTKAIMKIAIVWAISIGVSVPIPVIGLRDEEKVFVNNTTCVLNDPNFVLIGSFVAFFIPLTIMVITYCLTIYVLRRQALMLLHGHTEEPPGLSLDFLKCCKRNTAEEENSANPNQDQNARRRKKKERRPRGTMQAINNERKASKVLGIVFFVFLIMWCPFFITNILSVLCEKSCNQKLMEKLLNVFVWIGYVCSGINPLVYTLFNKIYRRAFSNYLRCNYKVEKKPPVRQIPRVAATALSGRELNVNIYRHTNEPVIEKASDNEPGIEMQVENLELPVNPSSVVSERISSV

[11] = biological target: 5-hydroxytryptamine receptor 7 (Homo sapiens, UniProt P34969); assay: Binding affinity to human 5HT7 by Cerep protocol based assay
[12] = biological target: 5-hydroxytryptamine receptor 1B (Homo sapiens, UniProt P28222); assay: Binding affinity to human 5HT1B by Cerep protocol based assay
[13] = biological target: 5-hydroxytryptamine receptor 1D (Homo sapiens, UniProt P28221); assay: Binding affinity to human 5HT1D by Cerep protocol based assay
[14] = biological target: 5-hydroxytryptamine receptor 6 (Homo sapiens, UniProt P50406); assay: Binding affinity to human 5HT6 by Cerep protocol based assay
[15] = biological target: 5-hydroxytryptamine receptor 1E (Homo sapiens, UniProt P28566); assay: Binding affinity to human 5HT1E by Cerep protocol based assay
[16] = biological target: T2, 5-hydroxytryptamine receptor 4; assay: Displacement of [3H]GR113808 from human recombinant 5HT4R expressed in HEK293T cells; type: cell-based, HEK-293T
[17] = biological target: T2, 5-hydroxytryptamine receptor 4; assay: Displacement of radioligand from human 5HT4R by Cerep protocol based assay
[18] = biological target: T2, 5-hydroxytryptamine receptor 4; remark: listed apart in the source
[19] = biological target: 5-hydroxytryptamine receptor 4 (Rattus norvegicus) (UniProt Q62758); assay: Displacement of [125I]SB 207710 from 5HT4R in rat brain cortex at 1 nM incubated for 30 mins by autoradiography; type: tissue-based
Outline: (§2)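 Frozen rat brain coronal sections (striatum/accumbens level) preincubated 5 min in 50 mM Tris-HCl pH 7.4, then incubated 30 min at room temperature with 100 pM [125I]1 plus competitor (1, 10, 100, 1000 pM). Three 5-min ice-cold buffer washes and a water dip, then drying; phosphorimaging after overnight exposure.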

Mus musculus [20] = assay: In-vivo displacement of [125I]SB 207710 from 5HT4R in mouse olfactory tubercles at 50 ug/kg, iv by autoradiography; type: functional, organism-based; details: Olfactory tubercle
Outline: (§3)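 One mouse dosed intravenously with saline carrying competitor at 50 µg/kg together with 30 µCi [125I]1 (146 Ci/mmol). CO2 sacrifice; 20 µm cryosections taken from 5-HT4R-rich regions (striatum, accumbens nucleus, olfactory tubercles), exposed overnight on phosphorimaging plates and scanned.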

Mus musculus [21] = assay: In-vivo displacement of [125I]SB 207710 from 5HT4R in mouse brain hemispheres at 50 ug/kg, iv by autoradiography; type: functional, organism-based; outline: as §3
[22] = biological target: 5-hydroxytryptamine receptor 4 (Rattus norvegicus) (UniProt Q62758); assay: Displacement of [125I]SB 207710 from 5HT4R in rat brain cortex at 10 pM incubated for 30 mins by autoradiography; type: tissue-based; outline: as §2

Sequence of 5-hydroxytryptamine receptor 2A (P28223 whole entry): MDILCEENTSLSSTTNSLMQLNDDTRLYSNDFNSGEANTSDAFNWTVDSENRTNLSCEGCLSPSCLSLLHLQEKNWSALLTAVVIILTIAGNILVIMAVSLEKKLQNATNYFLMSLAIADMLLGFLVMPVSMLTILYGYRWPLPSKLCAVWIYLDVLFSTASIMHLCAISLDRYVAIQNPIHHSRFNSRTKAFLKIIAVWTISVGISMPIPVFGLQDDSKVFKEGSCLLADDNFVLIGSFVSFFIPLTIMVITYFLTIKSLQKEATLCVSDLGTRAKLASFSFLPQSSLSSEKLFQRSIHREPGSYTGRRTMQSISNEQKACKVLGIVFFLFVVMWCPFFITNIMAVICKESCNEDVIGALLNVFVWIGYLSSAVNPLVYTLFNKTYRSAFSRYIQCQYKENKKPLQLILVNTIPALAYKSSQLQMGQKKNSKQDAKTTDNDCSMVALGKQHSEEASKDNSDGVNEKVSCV
Sequence of 5-hydroxytryptamine receptor 6 (P50406 whole entry): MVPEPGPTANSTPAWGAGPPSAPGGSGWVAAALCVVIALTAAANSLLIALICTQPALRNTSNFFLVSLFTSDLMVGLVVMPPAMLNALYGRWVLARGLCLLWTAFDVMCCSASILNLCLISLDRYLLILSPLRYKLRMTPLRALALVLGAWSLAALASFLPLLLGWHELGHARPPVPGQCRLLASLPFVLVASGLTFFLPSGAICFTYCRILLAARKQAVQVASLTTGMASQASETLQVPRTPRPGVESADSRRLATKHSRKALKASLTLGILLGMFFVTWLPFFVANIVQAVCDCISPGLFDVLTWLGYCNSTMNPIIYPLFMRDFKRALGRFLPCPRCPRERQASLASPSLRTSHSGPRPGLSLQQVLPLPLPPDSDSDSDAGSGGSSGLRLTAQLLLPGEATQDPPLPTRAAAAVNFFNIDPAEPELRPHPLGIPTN
Sequence of 5-hydroxytryptamine receptor 7 (P34969 whole entry): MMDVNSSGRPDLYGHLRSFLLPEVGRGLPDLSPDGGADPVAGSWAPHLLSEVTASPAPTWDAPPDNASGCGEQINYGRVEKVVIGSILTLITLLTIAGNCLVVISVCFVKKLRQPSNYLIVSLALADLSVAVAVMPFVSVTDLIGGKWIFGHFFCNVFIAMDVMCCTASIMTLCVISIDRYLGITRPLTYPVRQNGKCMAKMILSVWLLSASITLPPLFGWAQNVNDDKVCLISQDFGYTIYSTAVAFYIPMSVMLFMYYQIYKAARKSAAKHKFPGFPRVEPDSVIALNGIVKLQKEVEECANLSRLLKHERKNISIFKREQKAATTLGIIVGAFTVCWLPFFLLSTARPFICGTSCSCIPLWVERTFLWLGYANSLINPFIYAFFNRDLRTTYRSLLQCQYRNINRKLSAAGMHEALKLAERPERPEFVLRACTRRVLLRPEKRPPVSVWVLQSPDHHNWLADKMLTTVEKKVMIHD
Sequence of 5-hydroxytryptamine receptor 1E (P28566 whole entry): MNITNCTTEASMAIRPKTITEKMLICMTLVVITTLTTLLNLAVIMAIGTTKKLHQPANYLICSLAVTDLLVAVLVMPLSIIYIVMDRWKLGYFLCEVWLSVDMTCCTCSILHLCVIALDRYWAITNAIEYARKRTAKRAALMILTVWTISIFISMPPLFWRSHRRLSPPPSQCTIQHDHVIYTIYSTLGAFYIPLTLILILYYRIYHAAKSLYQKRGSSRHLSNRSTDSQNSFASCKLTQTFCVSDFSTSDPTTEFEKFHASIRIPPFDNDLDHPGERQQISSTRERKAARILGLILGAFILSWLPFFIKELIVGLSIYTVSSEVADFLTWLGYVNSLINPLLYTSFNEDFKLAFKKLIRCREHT
Sequence of 5-hydroxytryptamine receptor 4 (Cavia porcellus, UniProt O70528) (O70528 whole entry): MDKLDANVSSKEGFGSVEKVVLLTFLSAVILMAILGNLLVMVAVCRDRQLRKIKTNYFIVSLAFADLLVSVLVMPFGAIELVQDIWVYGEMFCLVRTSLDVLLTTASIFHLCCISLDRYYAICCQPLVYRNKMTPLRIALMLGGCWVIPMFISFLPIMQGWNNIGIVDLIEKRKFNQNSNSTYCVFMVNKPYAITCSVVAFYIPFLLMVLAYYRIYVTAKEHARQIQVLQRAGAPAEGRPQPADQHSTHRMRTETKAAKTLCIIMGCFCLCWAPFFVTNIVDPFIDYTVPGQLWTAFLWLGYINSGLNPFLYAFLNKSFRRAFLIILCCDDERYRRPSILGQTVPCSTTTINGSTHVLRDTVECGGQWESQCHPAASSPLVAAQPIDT
Sequence of 5-hydroxytryptamine receptor 4 (Cavia porcellus) (O70528 whole entry): as above
Sequence of 5-hydroxytryptamine receptor 2B (P41595 whole entry): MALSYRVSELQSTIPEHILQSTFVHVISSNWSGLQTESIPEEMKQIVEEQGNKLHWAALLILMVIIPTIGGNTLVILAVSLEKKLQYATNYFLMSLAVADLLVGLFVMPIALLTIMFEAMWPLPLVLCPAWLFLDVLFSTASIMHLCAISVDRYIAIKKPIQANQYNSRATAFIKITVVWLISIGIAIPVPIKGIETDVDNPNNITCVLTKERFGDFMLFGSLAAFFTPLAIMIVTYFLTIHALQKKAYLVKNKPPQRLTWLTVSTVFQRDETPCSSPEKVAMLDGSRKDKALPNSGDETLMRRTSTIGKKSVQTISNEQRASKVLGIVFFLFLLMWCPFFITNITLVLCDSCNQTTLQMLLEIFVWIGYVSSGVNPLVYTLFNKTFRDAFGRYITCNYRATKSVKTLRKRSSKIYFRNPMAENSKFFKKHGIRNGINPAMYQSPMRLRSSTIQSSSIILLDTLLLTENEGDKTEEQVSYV
T2 sequence (Q13639 whole entry): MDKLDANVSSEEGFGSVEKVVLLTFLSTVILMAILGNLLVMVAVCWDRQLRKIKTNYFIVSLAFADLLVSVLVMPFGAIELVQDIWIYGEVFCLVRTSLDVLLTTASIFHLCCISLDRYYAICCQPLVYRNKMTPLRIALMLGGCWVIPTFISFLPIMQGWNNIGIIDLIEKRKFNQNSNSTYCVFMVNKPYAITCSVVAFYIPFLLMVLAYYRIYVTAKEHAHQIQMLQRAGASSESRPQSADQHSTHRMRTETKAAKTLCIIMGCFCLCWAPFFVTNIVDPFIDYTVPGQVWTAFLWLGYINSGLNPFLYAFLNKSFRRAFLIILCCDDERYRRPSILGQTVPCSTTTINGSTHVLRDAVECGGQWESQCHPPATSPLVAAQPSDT
Sequence of 5-hydroxytryptamine receptor 5A (P47898 whole entry): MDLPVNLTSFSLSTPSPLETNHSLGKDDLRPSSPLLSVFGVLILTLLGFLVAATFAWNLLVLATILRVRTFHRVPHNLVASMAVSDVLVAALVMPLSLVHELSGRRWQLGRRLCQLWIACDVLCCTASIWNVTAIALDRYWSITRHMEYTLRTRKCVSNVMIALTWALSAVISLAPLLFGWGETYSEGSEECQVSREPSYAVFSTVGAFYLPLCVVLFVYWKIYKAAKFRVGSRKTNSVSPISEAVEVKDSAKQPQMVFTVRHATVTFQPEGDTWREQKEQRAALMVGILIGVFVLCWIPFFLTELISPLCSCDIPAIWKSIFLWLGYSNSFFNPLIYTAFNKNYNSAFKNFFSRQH
Sequence of 5-hydroxytryptamine receptor 1D (P28221 whole entry): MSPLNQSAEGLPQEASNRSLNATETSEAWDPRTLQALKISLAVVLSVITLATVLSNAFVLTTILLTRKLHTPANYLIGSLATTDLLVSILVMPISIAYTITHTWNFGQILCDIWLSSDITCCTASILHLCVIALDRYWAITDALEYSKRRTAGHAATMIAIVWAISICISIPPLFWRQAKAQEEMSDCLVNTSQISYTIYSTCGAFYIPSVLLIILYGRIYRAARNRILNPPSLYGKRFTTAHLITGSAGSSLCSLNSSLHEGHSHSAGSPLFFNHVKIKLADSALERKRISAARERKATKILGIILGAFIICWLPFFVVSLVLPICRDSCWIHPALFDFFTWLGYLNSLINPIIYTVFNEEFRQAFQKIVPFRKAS
Sequence of 5-hydroxytryptamine receptor 1B (P28222 whole entry): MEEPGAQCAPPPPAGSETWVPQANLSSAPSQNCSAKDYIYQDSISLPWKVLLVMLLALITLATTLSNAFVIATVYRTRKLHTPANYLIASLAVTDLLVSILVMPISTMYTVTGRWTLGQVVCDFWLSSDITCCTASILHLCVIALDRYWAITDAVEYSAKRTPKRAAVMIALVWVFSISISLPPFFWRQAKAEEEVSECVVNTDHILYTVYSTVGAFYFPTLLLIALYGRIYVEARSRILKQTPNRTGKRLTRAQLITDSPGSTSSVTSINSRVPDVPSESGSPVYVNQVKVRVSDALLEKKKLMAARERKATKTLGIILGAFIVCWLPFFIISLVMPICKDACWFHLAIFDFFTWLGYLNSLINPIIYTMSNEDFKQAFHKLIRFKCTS
Sequence of 5-hydroxytryptamine receptor 4 (Rattus norvegicus) (Q62758 whole entry): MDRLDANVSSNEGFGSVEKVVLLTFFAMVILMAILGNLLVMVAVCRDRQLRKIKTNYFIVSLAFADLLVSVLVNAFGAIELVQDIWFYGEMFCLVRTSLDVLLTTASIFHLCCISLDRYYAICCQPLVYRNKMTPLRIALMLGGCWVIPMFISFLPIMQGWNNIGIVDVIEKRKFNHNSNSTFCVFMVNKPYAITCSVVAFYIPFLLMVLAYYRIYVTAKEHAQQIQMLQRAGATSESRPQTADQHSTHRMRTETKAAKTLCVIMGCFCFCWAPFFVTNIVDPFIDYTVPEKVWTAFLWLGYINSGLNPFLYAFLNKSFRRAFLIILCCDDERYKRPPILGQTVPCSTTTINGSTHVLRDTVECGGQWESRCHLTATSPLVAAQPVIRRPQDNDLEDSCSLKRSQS

SMILES: CCCN1CCC(COc2nc3ccc(OC)cc3c3ccccc23)CC1
- Ki [1]: 233 nM

SMILES: CCCN1CCC(COc2nc3c(I)cccc3c3ncccc23)CC1
- Ki [2]: 1820 nM
- Ki [3]: 5630 nM

SMILES: CCCN1CCC(COc2nc3cc(OC)ccc3c3ccccc23)CC1
- Ki [1]: 1900 nM

SMILES: CCCN1CCC(COc2nc3c(C)cccc3c3ccccc23)CC1
- inhibition [4]: 100%
- Ki [1]: 100 nM
- inhibition [5]: 0%

SMILES: CCCN1CCC(COc2nc3c(OC)cccc3c3ccccc23)CC1
- inhibition [4]: 100%
- Ki [2]: 5960 nM
- EC50 [6]: 79.4 nM
- Ki [7]: > 10000 nM
- Ki [8]: 29.3 nM
- Ki [9]: > 10000 nM
- Ki [10]: > 10000 nM
- Ki [11]: 3470 nM
- Ki [1]: 35 nM
- inhibition [5]: 22%
- Ki [3]: > 10000 nM
- Ki [12]: > 10000 nM
- Ki [13]: 2570 nM
- Ki [14]: > 10000 nM
- Ki [15]: > 10000 nM
- Ki [16]: 17 nM

SMILES: CCCN1CCC(COc2nc3ccccc3c3ccc([N+](=O)[O-])cc23)CC1
- inhibition [4]: 54%
- inhibition [5]: 0%

SMILES: Ic1ccc(CCCN2CCC(COc3nc4ccccc4c4ccccc34)CC2)cc1
- inhibition [4]: 100%
- Ki [1]: 115 nM
- inhibition [5]: 3%

SMILES: CCCN1CCC(COc2nc3ccc(C)cc3c3ccccc23)CC1
- Ki [1]: 246 nM

SMILES: CCCN1CCC(COc2nc3cc(Cl)ccc3c3ccccc23)CC1
- inhibition [4]: 85%
- inhibition [5]: 0%

SMILES: CCCN1CCC(COc2nc3c(Cl)cccc3c3ccccc23)CC1
- inhibition [4]: 100%
- EC50 [6]: 251 nM
- Ki [1]: 21.9 nM
- inhibition [5]: 24%
- Ki [16]: 5 nM

SMILES: CCCN1CCC(COc2nc3ccccc3c3ccc(OC)cc23)CC1
- inhibition [4]: 85%
- inhibition [5]: 0%

SMILES: CCCN1CCC(COc2nc3ccccc3c3ccc(F)cc23)CC1
- inhibition [4]: 90%
- Ki [1]: 154 nM
- inhibition [5]: 4%

SMILES: CCCN1CCC(COc2nc3cc(C)ccc3c3ccccc23)CC1
- Ki [1]: 691 nM

SMILES: CCCN1CCC(COc2nc3ccccc3c3cnccc23)CC1
- inhibition [4]: 100%
- Ki [1]: 22.8 nM
- inhibition [5]: 50%
- Ki [16]: 403 nM

SMILES: CCCN1CCC(COc2nc3c(I)cccc3c3ccccc23)CC1
- inhibition [4]: 100%
- Ki [2]: 1020 nM
- Ki [17]: 1.2 nM
- Ki [7]: 1310 nM
- Ki [8]: 162 nM
- Ki [9]: 5810 nM
- Ki [10]: 772 nM
- Ki [11]: 153 nM
- Ki [1]: 13.5 nM
- inhibition [5]: 0%
- Ki [3]: > 10000 nM
- Ki [12]: > 10000 nM
- Ki [13]: > 10000 nM
- Ki [14]: > 10000 nM
- Ki [15]: > 10000 nM

SMILES: CCCN1CCC(COc2nc3cc(F)ccc3c3ccccc23)CC1
- Ki [1]: 101 nM
- Ki [16]: 33 nM

SMILES: CCCN1CCC(COc2nc3c(F)cccc3c3ncccc23)CC1
- inhibition [4]: 100%
- Ki [17]: 0.04 nM
- Ki [1]: 2.2 nM
- inhibition [5]: 98%
- pKb [18]: 10.6

SMILES: CCCN1CCC(COc2nc3ccccc3c3ccccc23)CC1
- Ki [1]: 51.5 nM

SMILES: Fc1cccc2c1nc(OCC1CCN(CCCc3ccc(I)cc3)CC1)c1cccnc12
- Activity [19]: Active
- inhibition [4]: 100%
- Ki [2]: 810 nM
- Ki [17]: 0.23 nM
- Activity (Mus musculus [20]): Active
- Activity (Mus musculus [21]): Active
- Ki [7]: 410 nM
- Ki [8]: 340 nM
- Ki [9]: 1700 nM
- Ki [10]: 400 nM
- Ki [11]: 150 nM
- Activity [22]: Active
- Ki [1]: 2.5 nM
- inhibition [5]: 94%
- Ki [3]: 680 nM
- Ki [12]: > 10000 nM
- Ki [13]: > 10000 nM
- Ki [14]: > 10000 nM

SMILES: CCCN1CCC(COc2nc3ccccc3c3cc(F)ccc23)CC1
- Ki [1]: 209 nM

SMILES: CCCN1CCC(COc2nc3ccc(F)cc3c3ccccc23)CC1
- inhibition [4]: 47%
- inhibition [5]: 0%

SMILES: CCCN1CCC(COc2nc3ccccc3c3ncccc23)CC1
- inhibition [4]: 96%
- Ki [2]: > 10000 nM
- EC50 [6]: 10 nM
- Ki [7]: 680 nM
- Ki [8]: 627 nM
- Ki [9]: > 10000 nM
- Ki [10]: 2790 nM
- Ki [11]: > 10000 nM
- Ki [1]: 13.1 nM
- inhibition [5]: 64%
- Ki [3]: > 10000 nM
- Ki [12]: > 10000 nM
- Ki [13]: > 10000 nM
- Ki [14]: > 10000 nM
- Ki [15]: > 10000 nM
- Ki [16]: 7.5 nM

SMILES: CCCN1CCC(COc2nc3ccc(Cl)cc3c3ccccc23)CC1
- inhibition [4]: 27%
- inhibition [5]: 0%

SMILES: CCCN1CCC(COc2nc3ccccc3c3cccc(F)c23)CC1
- Ki [1]: 21.6 nM

SMILES: CCCN1CCC(COc2nc3ccccc3c3cc(C)ccc23)CC1
- inhibition [4]: 28%
- inhibition [5]: 0%
